These results are taken from ChEMBL document CHEMBL2203094, “Ramariolides A-D, antimycobacterial butenolides isolated from the mushroom Ramaria cystidiophora” (J Nat Prod, 2012).

Values after ≈ are worked out from the molar mass of the structure shown. Active and inactive are the calls of the source. No cut-off for these calls is given here.

For assay [1], the system named is Mycolicibacterium smegmatis. The experiment in a line: Antimicrobial activity against Mycobacterium smegmatis str. MC2 155 by broth dilution method. In kind it is functional. In short, it runs like this:
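M. smegmatis mc2155 grown and assayed at 37 °C in NE13 medium. Broth dilution with twofold serial dilutions, top concentration 128 μg/mL, run in triplicate. Resazurin read-out; MIC is the lowest concentration preventing the blue-to-pink change. For MBC, each well was subcultured into fresh medium before resazurin was added, then read the same way.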

Assay [2] relates to Salmonella typhimurium. The experiment in a line: Antimicrobial activity against Salmonella typhimurium ATCC 14028. In kind it is functional, organism-based. To be noted: Salmonella enterica subsp. enterica serovar Typhimurium. In short, it runs like this: (§1)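 Disk diffusion spectrum test: agar plates swabbed from 10^6 cells/mL suspensions of each strain; 6 mm paper disks carrying 50 μg compound; inhibition zone sizes read after 16−18 h.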

The subject of assay [3] is Pseudomonas aeruginosa. The experiment in a line: Antimicrobial activity against Pseudomonas aeruginosa PAO1. In kind it is functional, organism-based. The essentials:
as §1

In assay [4] the test system is Acinetobacter baumannii. The experiment in a line: Antimicrobial activity against Acinetobacter baumannii ATCC 19606. In kind it is functional, organism-based. The conditions noted are these: ATCC 19606 = CIP 70.34 = JCM 6841. The essentials:
as §1

The subject of assay [5] is Escherichia coli. The experiment in a line: Antimicrobial activity against Escherichia coli O157:H7. The class given is functional, organism-based.
Assay [6] deals with Micrococcus luteus. The assay is described as follows: Antimicrobial activity against Micrococcus luteus JVC1154 at 50 ug after 16 to 18 hrs by disk diffusion method. The class given is functional. To be noted: read-out: DIZ. The essentials: (§2)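 Disk diffusion: strains grown at 37 °C in NE13 medium. Agar plates swabbed from 10^6 cells/mL suspensions; 6 mm paper disks loaded with 50 μg compound; growth-inhibition zones measured after 16−18 h.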

Assay [7] has as its system Staphylococcus aureus. The experiment in a line: Antimicrobial activity against Staphylococcus aureus RN4220 at 50 ug after 16 to 18 hrs by disk diffusion method. The class given is functional. To be noted: read-out: DIZ. In short, it runs like this: as §2
In assay [8] the test system is Mycobacterium tuberculosis. The assay is described as follows: Antimicrobial activity against Mycobacterium tuberculosis str. Erdman by MTT assay. The class given is functional. The essentials:
(§3)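 Strains were grown in Middlebrook 7H9 with 0.2% glycerol and 10% ADC; tyloxapol was omitted in assays. Inoculum of 10^5 cells/mL was exposed to 2-fold serial dilutions at 37 °C in 5% CO2 for 7 d. MTT (2.5 mg/mL) was then added for 24 h, followed by 10% Na lauryl sulfate, and OD570 read after 24 h. IC50 came from a four-parameter log2 dose-response fit, in triplicate.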

The test system of assay [9] is Mycobacterium tuberculosis. The assay is described as follows: Antimicrobial activity against Mycobacterium tuberculosis H37Rv by MTT assay. In kind it is functional, organism-based. In short, it runs like this: as §3
The test system of assay [10] is Mycobacterium tuberculosis. The experiment in a line: Antimicrobial activity against Mycobacterium tuberculosis CDC1551 by MTT assay. The class given is functional. In short, it runs like this:
as §3

In assay [1], `CN[C@@H]1[C@H](O)[C@H](NC)[C@H]2O[C@@]3(O)C(=O)C[C@@H](C)O[C@H]3O[C@@H]2[C@H]1O` [SPECTINOMYCIN] returned an MIC of 32 µg/mL (≈ 96.3 µM).

Consider `CCCCCCCCCC[C@H](O)[C@@H]1O[C@]12C=CC(=O)O2` [RAMARIOLIDE A], for which the outcome in assay [2], in assay [3], in assay [4] and in assay [5] was inactive. For the same compound, the figures for the zone of inhibition at 50 µg/disc in assay [6] and in [7] were 18 mm and 15 mm, respectively. For the same compound, the IC50 in assay [8], in [9] and in assay [10] was 53 µg/mL (≈ 188 µM) each time. For the same compound, the MIC in assay [8] amounted to 64 µg/mL (≈ 227 µM); in [9], 64 µg/mL (≈ 227 µM); in assay [10] it was 64 µg/mL (≈ 227 µM); in assay [1], 8 µg/mL (≈ 28.3 µM).

Consider `NNC(=O)c1ccncc1` [ISONIAZID], for which the MIC in assay [1] turned out to be 8 µg/mL (≈ 58.3 µM).
